Laboratory results published in ChEMBL document CHEMBL1949620, “Cyclolinopeptide derivatives modify methotrexate-induced suppression of the humoral immune response in mice” (Eur J Med Chem, 2011).
Calls of active or inactive are those of the source. The rule behind the calls is not given here. Peptide text beside a SMILES is read from it.

Legend:
Type in all cases: functional, cell-based
Splenocyte [1] = assay: Immunoregulatory activity against methotrexate-induced decrease of humoral immune response in SRBC primed BALB/c mouse splenocytes assessed as increase of antibody forming cells at 10 ug/ml after 4 days
Summary of the method: (§1)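 Female BALB/c mice, 12 weeks old, primed i.p. with 0.2 ml of 1% SRBC. Splenocytes taken 4 days later and cultured at 5×10⁶/ml in RPMI 1640 with 10% FCS, glutamine, pyruvate, 2-mercaptoethanol and antibiotics, plus 0.05 ml of 0.005% SRBC. Peptides (in Cremophor/ethanol, diluted in RPMI) added at culture start; MTX (0.25, 0.5 or 1.0 mM) added at 24 h. After 4 days, AFC counted by agar-gel local haemolysis; Student's t-test.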

Splenocyte [2] = assay: Immunostimulatory activity in SRBC primed BALB/c mouse splenocytes assessed as humoral immune response by measuring inhibition of antibody forming cells at 10 ug/ml after 4 days
Summary of the method: (§2)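 Splenocytes from female BALB/c mice (12 weeks old) primed i.p. with 0.2 ml of 1% SRBC and harvested after 4 days. Cells cultured at 5×10⁶/ml in RPMI 1640 with 10% FCS and supplements, with 0.05 ml of 0.005% SRBC antigen. Peptide (Cremophor/ethanol stock diluted in RPMI) added at initiation, no MTX. Antibody-forming cells counted by local haemolysis in agar after 4 days; Student's t-test.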

Splenocyte [3] = assay: Immunoregulatory activity against methotrexate-induced decrease of humoral immune response in SRBC primed BALB/c mouse splenocytes assessed as increase of antibody forming cells at […] after 4 days; summary of the method: as §1
Splenocyte [4] = assay: Immunostimulatory activity in SRBC primed BALB/c mouse splenocytes assessed as humoral immune response by measuring increase of antibody forming cells at 0.25 to 1 mM after 4 days; settings: 1 to 10 ug/ml, in the assay text read “at 1 to 10 ug/ml” for “at 0.25 to 1 mM”; summary of the method: as §1
Splenocyte [5] = assay: Immunostimulatory activity in SRBC primed BALB/c mouse splenocytes assessed as humoral immune response by measuring increase of antibody forming cells after 4 days; summary of the method: as §2
Splenocyte [6] = assay: Immunostimulatory activity in SRBC primed BALB/c mouse splenocytes assessed as humoral immune response by measuring increase of antibody forming cells at 1 ug/ml after 4 days; summary of the method: as §2
Splenocyte [7] = assay: Immunoregulatory activity against methotrexate-induced decrease of humoral immune response in SRBC primed BALB/c mouse splenocytes assessed as increase of antibody forming cells at 0.1 ug/ml after 4 days; summary of the method: as §1
Splenocyte [8] = assay: Immunoregulatory activity against methotrexate-induced decrease of humoral immune response in SRBC primed BALB/c mouse splenocytes assessed as increase of antibody forming cells at 1 ug/ml after 4 days; summary of the method: as §1

Compound | increase of antibody forming cells (Splenocyte [1]) | inhibition (Splenocyte [2]) | Activity (Splenocyte [4]) | inhibition (Splenocyte [8]) | further results
CC[C@H](C)[C@@H]1NC(=O)[C@H](CC(C)C)NC(=O)[C@H](Cc2ccccc2)N2CCN(C(=O)[C@@H]3CCCN3C(=O)[C@@H]3CCCN3C(=O)[C@H](C(C)C)NC(=O)[C@H](CC(C)C)NC(=O)[C@H]([C@@H](C)CC)NC1=O)[C@@H](Cc1ccccc1)C2=O | Active | Active |  |  | 
CC[C@H](C)[C@H](NC(=O)[C@@H](NC(=O)[C@H](CC(C)C)NC(=O)[C@H](Cc1ccccc1)N1CCN(C(=O)[C@@H]2CCCN2C(=O)[C@@H]2CCCN2C(=O)[C@@H](NC(=O)[C@@H](N)CC(C)C)C(C)C)[C@@H](Cc2ccccc2)C1=O)[C@@H](C)CC)C(=O)O |  |  | inactive |  | inhibition (Splenocyte [3]): Active
CC[C@H](C)[C@@H]1NC(=O)[C@H](CC(C)C)NC(=O)[C@H](Cc2ccccc2)NC(=O)[C@H](Cc2ccccc2)NC(=O)[C@@H]2CCCN2C(=O)[C@@H]2CCCN2C(=O)[C@H](C(C)C)NC(=O)[C@H](CC(C)C)NC(=O)[C@H]([C@@H](C)CC)NC1=O (cyclo(FFLIILVPP)) | Active | Active |  | Active | Activity (Splenocyte [5]): Dose-dependent effect; Activity (Splenocyte [6]): inactive; inhibition (Splenocyte [7]): Active
CC[C@H](C)[C@@H]1NC(=O)[C@H](CC(C)C)NC(=O)[C@@H](Cc2ccccc2)N2CCN(C(=O)[C@@H]3CCCN3C(=O)[C@@H]3CCCN3C(=O)[C@H](C(C)C)NC(=O)[C@H](CC(C)C)NC(=O)[C@H]([C@@H](C)CC)NC1=O)[C@H](Cc1ccccc1)C2=O | Active |  |  | Active | 
CC[C@H](C)[C@H](NC(=O)[C@@H](NC(=O)[C@H](CC(C)C)NC(=O)[C@@H](Cc1ccccc1)N1CCN(C(=O)[C@@H]2CCCN2C(=O)[C@@H]2CCCN2C(=O)[C@@H](NC(=O)[C@@H](N)CC(C)C)C(C)C)[C@H](Cc2ccccc2)C1=O)[C@@H](C)CC)C(=O)O | Active |  | Active |  | 
H-LVPPFFLII-OH | Active |  | inactive |  | 
